# Columns and labels:
# [1] = biological target: T1, 5-hydroxytryptamine receptor 4 (Homo sapiens, UniProt Q13639); assay: Binding affinity for 5-HT4 receptor using [3H]GR-113808
# [2] = biological target: T1, 5-hydroxytryptamine receptor 4; assay: Percent cAMP production in C6 glial cells expressing human 5-hydroxytryptamine 4 receptor; format: functional, cell-based
# Method in brief: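 Confluent C6 cells stably expressing human 5-HT4(e) receptor were serum-starved 4 h, then preincubated 15 min with 5 mM theophylline and 10 μM pargyline. Compounds (seven concentrations, 10^-10 to 10^-5) and/or 5-HT (1 μM) were added for 15 min at 37 °C. Stopped with 20% perchloric acid, neutralized, and cAMP measured by radioimmunoassay.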
# T1 sequence (Q13639 whole entry): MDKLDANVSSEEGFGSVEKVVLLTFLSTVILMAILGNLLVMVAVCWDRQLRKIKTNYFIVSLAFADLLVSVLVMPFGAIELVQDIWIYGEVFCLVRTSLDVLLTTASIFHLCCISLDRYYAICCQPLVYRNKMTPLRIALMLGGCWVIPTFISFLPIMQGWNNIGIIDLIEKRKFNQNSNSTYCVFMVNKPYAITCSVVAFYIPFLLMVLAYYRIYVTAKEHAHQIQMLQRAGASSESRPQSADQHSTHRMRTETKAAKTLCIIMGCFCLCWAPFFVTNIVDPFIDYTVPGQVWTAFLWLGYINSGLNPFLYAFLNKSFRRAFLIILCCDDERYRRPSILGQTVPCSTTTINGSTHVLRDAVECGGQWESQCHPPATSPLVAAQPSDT
Structure (SMILES),Ki [1] [nM],cAMP [2] [%]
COc1cc(N)c(Cl)cc1C(=O)OCCN1CCC(C(=O)NCCCNC(=O)C2CCN(CCOC(=O)c3cc(Cl)c(N)cc3OC)CC2)CC1,13,13
COc1cc(N)c(Cl)cc1C(=O)OCCN1CCCCC1,,45
COc1cc(N)c(Cl)cc1C(=O)OCCN1CCC(C(=O)NCCCCCNC(=O)C2CCN(CCOC(=O)c3cc(Cl)c(N)cc3OC)CC2)CC1,5,5
COc1cc(N)c(Cl)cc1C(=O)OCCN1CCC(C(=O)NCCCOCCOCCOCNC(=O)C2CCN(CCOC(=O)c3cc(Cl)c(N)cc3OC)CC2)CC1,6,0
COc1cc(N)c(Cl)cc1C(=O)OCCN1CCC(NC(=O)CCCCCNC(=O)C2CCN(CCOC(=O)c3cc(Cl)c(N)cc3OC)CC2)CC1,7,46
COc1cc(N)c(Cl)cc1C(=O)OCCN1CCC(C(=O)NCCOCCNC(=O)C2CCN(CCOC(=O)c3cc(Cl)c(N)cc3OC)CC2)CC1,19,0
COc1cc(N)c(Cl)cc1C(=O)OCCN1CCC(NC(=O)CCCC(=O)NC2CCN(CCOC(=O)c3cc(Cl)c(N)cc3OC)CC2)CC1,5,32
COc1cc(N)c(Cl)cc1C(=O)OCCN1CCC(NC(=O)CCCCCCCCCCNc2nc(NCCCCCCCCCCC(=O)NC3CCN(CCOC(=O)c4cc(Cl)c(N)cc4OC)CC3)nc(NCc3ccccc3)n2)CC1,113,12
COc1cc(N)c(Cl)cc1C(=O)OCCN1CCC(NC(=O)CCCCCCCCCCN)CC1,13,50
COc1cc(N)c(Cl)cc1C(=O)OCCN1CCC(NC(=O)CCCCCCCCCCN(CCCCCCCCCCC(=O)NC2CCN(CCOC(=O)c3cc(Cl)c(N)cc3OC)CC2)CC(=O)NCC2CCNCC2)CC1,50,10
COc1cc(N)c(Cl)cc1C(=O)OCCN1CCC(NC(=O)CCC(=O)NC2CCN(CCOC(=O)c3cc(Cl)c(N)cc3OC)CC2)CC1,21,47
COc1cc(N)c(Cl)cc1C(=O)OCCN1CCC(NC(=O)CCCCCCCCCCC(=O)NC2CCN(Cc3ccccc3)CC2)CC1,14,35
COc1cc(N)c(Cl)cc1C(=O)OCCN1CCN(C(=O)CCCCCC(=O)N2CCN(CCOC(=O)c3cc(Cl)c(N)cc3OC)CC2)CC1,488,
COc1cc(N)c(Cl)cc1C(=O)OCCN1CCC(NC(=O)CCCNC(=O)C2CCN(CCOC(=O)c3cc(Cl)c(N)cc3OC)CC2)CC1,31,42
COc1cc(N)c(Cl)cc1C(=O)OCCN1CCC(NC(=O)CCCCCCCCCCC(=O)NC2CCN(CCOC(=O)c3cc(Cl)c(N)cc3O)CC2)CC1,16,20
COc1cc(N)c(Cl)cc1C(=O)OCCN1CCC(NC(=O)CCNC(=O)C2CCN(CCOC(=O)c3cc(Cl)c(N)cc3OC)CC2)CC1,24,10
COc1cc(N)c(Cl)cc1C(=O)OCCN1CCC(C(=O)NCCNC(=O)C2CCN(CCOC(=O)c3cc(Cl)c(N)cc3OC)CC2)CC1,37,3
COc1cc(N)c(Cl)cc1C(=O)OCCN1CCC(NC(=O)CCc2ccc3c(c2)oc2cc(CCC(=O)NC4CCN(CCOC(=O)c5cc(Cl)c(N)cc5OC)CC4)ccc23)CC1,47,23
COc1cc(N)c(Cl)cc1C(=O)OCCN1CCN(C(=O)CCCCCCCCCCC(=O)N2CCN(CCOC(=O)c3cc(Cl)c(N)cc3OC)CC2)CC1,200,
COc1cc(N)c(Cl)cc1C(=O)OCCN1CCC(C(=O)NCCOCCOCCNC(=O)C2CCN(CCOC(=O)c3cc(Cl)c(N)cc3OC)CC2)CC1,3,3
COc1cc(N)c(Cl)cc1C(=O)OCCN1CCC(C(=O)NCc2cccc(CNC(=O)C3CCN(CCOC(=O)c4cc(Cl)c(N)cc4OC)CC3)c2)CC1,5,16
COc1cc(N)c(Cl)cc1C(=O)OCCN1CCC(NC(=O)CCCCCC(=O)NC2CCN(CCOC(=O)c3cc(Cl)c(N)cc3OC)CC2)CC1,9,26

# Other lines, results leading:
Ki [1] [nM],cAMP [2] [%],Structure (SMILES)
8,8,COc1cc(N)c(Cl)cc1C(=O)OCCN1CCC(C(=O)NCCCCCCCCCCNC(=O)C2CCN(CCOC(=O)c3cc(Cl)c(N)cc3OC)CC2)CC1
7,16,COc1cc(N)c(Cl)cc1C(=O)OCCN1CCC(CNC(=O)CCC(=O)NCC2CCN(CCOC(=O)c3cc(Cl)c(N)cc3OC)CC2)CC1
13,20,COc1cc(N)c(Cl)cc1C(=O)OCCN1CCC(CNC(=O)CCCC(=O)NCC2CCN(CCOC(=O)c3cc(Cl)c(N)cc3OC)CC2)CC1
,24,COc1cc(N)c(Cl)cc1C(=O)OCCN1CCC(CCNC(=O)CCCC(=O)NCCC2CCN(CCOC(=O)c3cc(Cl)c(N)cc3OC)CC2)CC1
20,5,COc1cc(N)c(Cl)cc1C(=O)OCCN1CCC(NC(=O)CCCCCCCCCCNC(=O)C2CCN(CCOC(=O)c3cc(Cl)c(N)cc3OC)CC2)CC1
9,6,COc1cc(N)c(Cl)cc1C(=O)OCCN1CCC(CCNC(=O)CCCCCCCCCCC(=O)NCCC2CCN(CCOC(=O)c3cc(Cl)c(N)cc3OC)CC2)CC1
22,21,COc1cc(N)c(Cl)cc1C(=O)OCCN1CCC(CNC(=O)CCCCCCCCCCC(=O)NCC2CCN(CCOC(=O)c3cc(Cl)c(N)cc3OC)CC2)CC1
26,20,COc1cc(N)c(Cl)cc1C(=O)OCCN1CCC(CNC(=O)CCCCCC(=O)NCC2CCN(CCOC(=O)c3cc(Cl)c(N)cc3OC)CC2)CC1
5,15,COc1cc(N)c(Cl)cc1C(=O)OCCN1CCC(CCNC(=O)CCC(=O)NCCC2CCN(CCOC(=O)c3cc(Cl)c(N)cc3OC)CC2)CC1
11,31,COc1cc(N)c(Cl)cc1C(=O)OCCN1CCC(CCNC(=O)CCCCCC(=O)NCCC2CCN(CCOC(=O)c3cc(Cl)c(N)cc3OC)CC2)CC1

# — ChEMBL document CHEMBL1141100, “Design and synthesis of specific probes for human 5-HT4 receptor dimerization studies” (J Med Chem, 2005)
